Measured values taken from ChEMBL document CHEMBL3871271, “Novel bis-arylalkylamines as myeloperoxidase inhibitors: Design, synthesis, and structure-activity relationship study” (Eur J Med Chem, 2016).

Experiments:
[1] = Redox potential of compound in Ag/AgCl-NaCl containing phosphate buffer assessed as one electron redox potential at 1 10^-4M by cyclic voltammetric analysis
Method in brief: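 Cyclic voltammetry at 25 ± 2 °C in a three-electrode cell: glassy carbon working, platinum wire auxiliary, Ag/AgCl (3 M NaCl) reference. Inhibitor 1×10^-4 M in 0.1 M phosphate buffer pH 7.4. Single cycle at 100 mV s⁻¹. E°′ converted to NHE by adding +198 mV.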

Myeloperoxidase = target: T1, Myeloperoxidase (Homo sapiens, UniProt P05164); assay: Inhibition of MPO chlorination activity (unknown origin) assessed as taurine chloramine formation after 5 mins in presence of H2O2/Cl- by HTS method
T1 sequence (P05164 whole entry): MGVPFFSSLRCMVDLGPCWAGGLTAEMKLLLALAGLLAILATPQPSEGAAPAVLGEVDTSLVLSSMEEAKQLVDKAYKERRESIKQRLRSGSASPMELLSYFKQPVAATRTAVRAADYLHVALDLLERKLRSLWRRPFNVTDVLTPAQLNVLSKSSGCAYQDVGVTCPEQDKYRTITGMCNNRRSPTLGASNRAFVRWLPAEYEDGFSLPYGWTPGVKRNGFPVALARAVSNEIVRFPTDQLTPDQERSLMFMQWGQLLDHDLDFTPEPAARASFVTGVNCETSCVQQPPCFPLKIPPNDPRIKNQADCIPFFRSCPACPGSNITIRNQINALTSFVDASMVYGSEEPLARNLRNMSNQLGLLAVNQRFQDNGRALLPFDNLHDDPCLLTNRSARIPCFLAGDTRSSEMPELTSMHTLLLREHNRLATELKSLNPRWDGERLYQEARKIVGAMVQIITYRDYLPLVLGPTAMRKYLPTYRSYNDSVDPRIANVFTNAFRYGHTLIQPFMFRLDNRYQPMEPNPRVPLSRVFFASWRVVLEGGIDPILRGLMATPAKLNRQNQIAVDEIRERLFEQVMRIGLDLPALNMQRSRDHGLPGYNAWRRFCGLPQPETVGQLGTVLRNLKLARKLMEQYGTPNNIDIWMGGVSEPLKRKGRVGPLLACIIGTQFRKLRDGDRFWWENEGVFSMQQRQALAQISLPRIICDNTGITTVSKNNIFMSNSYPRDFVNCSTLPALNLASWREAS
Method in brief: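 Recombinant MPO (40 nM) in 10 mM phosphate buffer pH 7.4 with 300 mM NaCl and 15 mM taurine, inhibitor up to 20 μM, 37 °C. Started with H2O2 (100 μM), stopped after 5 min with catalase. Taurine chloramine read with thionitrobenzoic acid at 412 nm. IC50 taken from the concentration curve, no H2O2 = 100% inhibition, no inhibitor = 0%.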

HEK293 = assay: Ratio of Ki for human SERT expressed in HEK293 cells to IC50 for MPO chlorination activity (unknown origin); format: cell-based
[2] = target: Sodium-dependent serotonin transporter (Homo sapiens, UniProt P31645); assay: Inhibition of human SERT expressed in HEK293 cells assessed as reduction in [3]5-HT uptake; format: cell-based
Chain of Sodium-dependent serotonin transporter (P31645 whole entry): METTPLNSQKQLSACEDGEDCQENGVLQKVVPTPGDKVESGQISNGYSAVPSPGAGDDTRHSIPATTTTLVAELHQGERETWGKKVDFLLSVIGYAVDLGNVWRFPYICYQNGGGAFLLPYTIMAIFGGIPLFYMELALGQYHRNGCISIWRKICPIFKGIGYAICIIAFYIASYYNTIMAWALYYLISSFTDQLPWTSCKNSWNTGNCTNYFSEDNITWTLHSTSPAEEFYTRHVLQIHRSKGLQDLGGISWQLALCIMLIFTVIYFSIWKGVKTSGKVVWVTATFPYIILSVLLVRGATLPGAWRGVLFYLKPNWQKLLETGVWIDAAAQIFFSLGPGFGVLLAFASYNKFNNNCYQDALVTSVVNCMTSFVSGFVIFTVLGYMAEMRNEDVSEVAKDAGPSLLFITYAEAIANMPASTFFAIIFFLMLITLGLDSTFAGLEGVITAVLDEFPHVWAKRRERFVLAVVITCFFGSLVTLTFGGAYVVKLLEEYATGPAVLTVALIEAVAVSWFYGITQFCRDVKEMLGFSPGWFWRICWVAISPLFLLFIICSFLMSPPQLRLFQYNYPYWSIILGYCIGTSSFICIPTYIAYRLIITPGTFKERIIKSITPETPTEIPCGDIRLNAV
Method in brief: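 hSERT cDNA in pcDNA3.1, transfected into HEK-293 MSR cells (DMEM, 10% FCS, penicillin/streptomycin, 6 µg/mL Geneticin, 37 °C, 5% CO2). Cells detached with Versene and trypsin/EDTA and seeded into plates. [3H]5-HT uptake measured per an earlier described method, with HEK-293 MSR cells used in place of COS-1. Ki reported.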

[3] = target: T2, Myeloperoxidase (Homo sapiens) (UniProt P05164); assay: Inhibition of human polymorphonuclear leukocyte MPO assessed as apparent bi-molecular rate constant for PorFe(4)=O radical reduction for 0.001 to 2.681 secs by stopped-flow spectroscopic analysis
T2 sequence (whole entry): T1 sequence (P05164 whole entry)
Method in brief: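 Purified MPO (purity index A430/A280 ≥0.86) at 8 µM was premixed with 80 µM H2O2. Reaction in 200 mM phosphate, pH 7.4, 25 °C, 2% DMSO final. kobs taken as the mean of ≥3 runs. Second-order constant derived from the slope of kobs versus concentration.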

[4] = target: T2, Myeloperoxidase (Homo sapiens); assay: Inhibition of human polymorphonuclear leukocyte MPO assessed as ratio of apparent bi-molecular rate constant for PorFe(4)=O radical reduction to PorFe(4)-OH reduction by stopped-flow spectroscopic analysis
[5] = target: T2, Myeloperoxidase (Homo sapiens); assay: Inhibition of human polymorphonuclear leukocyte MPO assessed as apparent bimolecular rate constant for PorFe(4)-OH reduction for 4.01 to 31.32 secs by stopped-flow spectroscopic analysis
Method in brief: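 Single-exponential fits gave kobs, as the mean of ≥3 runs, with substrate at least 5-fold over enzyme. Conditions were 200 mM phosphate, pH 7.4, 25 °C, 2% DMSO final. Apparent second-order constant taken from the slope of kobs versus concentration.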

COc1ccccc1CCNCc1ccccc1F
Activity [1]: > 1.2 V

Oc1ccccc1CNCCc1ccccc1F
IC50 (Myeloperoxidase): 670 nM | Activity [1]: 948 mV

c1ccc(CN2CCN(Cc3ccccc3)CC2)cc1
IC50 (Myeloperoxidase): > 10000 nM | Activity [1]: 996 mV

COc1ccccc1CCCNCc1ccccc1O
IC50 (Myeloperoxidase): 2500 nM | Activity [1]: 871 mV

Oc1ccccc1CN1CCCCC1
IC50 (Myeloperoxidase): > 10000 nM | Activity [1]: 953 mV

Oc1ccccc1CCCNCc1ccccc1
IC50 (Myeloperoxidase): 360 nM | Activity [1]: 825 mV

Oc1ccccc1CCNCc1ccccc1O
IC50 (Myeloperoxidase): 650 nM | Activity [1]: 870 mV

COc1ccccc1CCNCc1ccccc1O
IC50 (Myeloperoxidase): 1850 nM | Activity [1]: 907 mV

Oc1ccccc1CC1CCCNC1 (centres undefined)
IC50 (Myeloperoxidase): > 10000 nM | Activity [1]: 960 mV

Fc1ccc2[nH]cc(CCCNCc3ccccc3)c2c1
Ratio (HEK293): 4.1 | Ki [2]: 0.05 µM

COc1ccccc1CCNCc1ccccc1
Activity [1]: > 1.2 V

Fc1ccccc1CN1CCN(Cc2ccccc2F)CC1
IC50 (Myeloperoxidase): > 10000 nM | Activity [1]: 1100 mV

Oc1ccccc1CCNCc1ccccc1F
IC50 (Myeloperoxidase): 700 nM | Activity [1]: 856 mV

Oc1ccccc1CN1CCN(Cc2ccccc2O)CC1
IC50 (Myeloperoxidase): 1400 nM | Activity [1]: 1070 mV

O=C1N(Cc2ccccc2)CCCN1Cc1ccccc1
Activity [1]: > 1.2 V

Oc1ccccc1CNCCCc1c[nH]c2ccc(F)cc12
IC50 (Myeloperoxidase): 54 nM | Kapp [3]: 1.4 ×10⁷ /M/s | Ratio (HEK293): 14.8 | Activity [1]: 872 mV | Ki [2]: 0.8 µM | Ratio [4]: 4000 | Kapp [5]: 3.5 ×10³ /M/s

Oc1ccccc1CCNCc1ccccc1
IC50 (Myeloperoxidase): 2700 nM | Activity [1]: 897 mV

Oc1ccccc1CCNCc1cccc(F)c1
IC50 (Myeloperoxidase): 660 nM | Activity [1]: 807 mV

c1ccc(CN2CCCN(Cc3ccccc3)C2)cc1
Activity [1]: > 1.2 V

Oc1ccccc1CCCNCc1cccc(F)c1
IC50 (Myeloperoxidase): 370 nM | Activity [1]: 820 mV

c1ccc(CCCNCc2ccccc2)cc1
Activity [1]: > 1.2 V

COc1ccccc1CCCNCc1cccc(F)c1
Activity [1]: > 1.2 V

COc1ccccc1CCCNCc1ccccc1F
Activity [1]: > 1.2 V

Fc1cccc(CN2CCN(Cc3cccc(F)c3)CC2)c1
IC50 (Myeloperoxidase): > 10000 nM | Activity [1]: 1060 mV

COc1ccccc1CCCNCc1ccccc1
Activity [1]: > 1.2 V

Oc1ccccc1CCNCc1ccc(F)cc1
IC50 (Myeloperoxidase): 1160 nM | Activity [1]: 865 mV

Oc1ccccc1CNCCCc1ccccc1F
IC50 (Myeloperoxidase): 370 nM | Activity [1]: 902 mV

Oc1ccccc1CCCNCc1ccccc1O
IC50 (Myeloperoxidase): 350 nM | Kapp [3]: 1.5 ×10⁶ /M/s | Ratio (HEK293): 31.4 | Activity [1]: 844 mV | Ki [2]: 11 µM | Ratio [4]: 313 | Kapp [5]: 4.8 ×10³ /M/s

Oc1ccccc1CCCNCc1ccccc1F
IC50 (Myeloperoxidase): 270 nM | Kapp [3]: 5.7 ×10⁶ /M/s | Ratio (HEK293): 51.8 | Activity [1]: 833 mV | Ki [2]: 14 µM | Ratio [4]: 4070 | Kapp [5]: 1.4 ×10³ /M/s

COc1ccccc1CCNCc1ccc(F)cc1
Activity [1]: > 1.2 V

Oc1ccccc1CNCCCc1ccccc1
IC50 (Myeloperoxidase): 1200 nM | Activity [1]: 928 mV

Oc1ccccc1CNCCc1c[nH]c2ccc(F)cc12
IC50 (Myeloperoxidase): 85 nM | Activity [1]: 902 mV

c1ccc(CCNCc2ccccc2)cc1
Activity [1]: > 1.2 V

Oc1ccccc1CCCNCc1ccc(F)cc1
IC50 (Myeloperoxidase): 490 nM | Activity [1]: 869 mV

Oc1ccccc1CNCCc1ccccc1
IC50 (Myeloperoxidase): 700 nM | Activity [1]: 973 mV

Fc1ccc(CN2CCN(Cc3ccc(F)cc3)CC2)cc1
IC50 (Myeloperoxidase): > 10000 nM | Activity [1]: 1020 mV

COc1ccccc1CCCNCc1ccc(F)cc1
Activity [1]: > 1.2 V

COc1ccccc1CCNCc1cccc(F)c1
Activity [1]: > 1.2 V
